Experimental data: ChEMBL document CHEMBL1212764, “Antimicrobial resistance in Haemophilus influenzae respiratory tract isolates in Korea: results of a nationwide acute respiratory infections surveillance” (2010)
≈ marks a conversion by molar mass, not a printed value.

Experiments:
Format in all cases: functional
[1] = tested on: Haemophilus influenzae; assay: Antimicrobial activity against Beta-lactamase-negative, ampicillin-resistant Haemophilus influenzae with Asp350Asn, Ser357Asp, Met377Ile, Ser385Thr, Ala502Thr, Asn526Lys substitutions in penicillin-binding protein 3 by broth microdilution method
Method in brief: (§1)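 Broth microdilution MIC in freshly prepared Haemophilus test medium per 2008 CLSI guidelines; H. influenzae ATCC 49247 and ATCC 49766 as control strains. Isolates from outpatient nasal aspirates (no prior antibiotics), cultured on blood agar with S. aureus streak and chocolate agar. PBP3 substitutions deduced from ftsI sequencing against the Rd strain; β-lactamase genes (TEM-1, ROB-1) detected by PCR.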

[2] = tested on: Haemophilus influenzae; assay: Antimicrobial activity against Beta-lactamase-positive, ampicillin-cluvulanate-resistant Haemophilus influenzae with Asp350Asn, Ser357Asp, Ala437Ser, Ala502Thr, Asn526Lys substitutions in penicillin-binding protein 3 by broth microdilution method; method in brief: as §1
[3] = tested on: Haemophilus influenzae; assay: Antimicrobial activity against Beta-lactamase-positive, ampicillin-cluvulanate-resistant Haemophilus influenzae with Asp350Asn, Ser357Asp, Met377Ile, Ser385Thr, Arg517His substitutions in penicillin-binding protein 3 by broth microdilution method; method in brief: as §1
[4] = tested on: Haemophilus influenzae; assay: Antimicrobial activity against Beta-lactamase-negative, ampicillin-resistant Haemophilus influenzae with Asp350Asn, Ser357Asp, Ser385Thr, Leu389Phe, Ala502Thr, Asn526Lys substitutions in penicillin-binding protein 3 by broth microdilution method; method in brief: as §1
[5] = tested on: Haemophilus influenzae; assay: Antimicrobial activity against Beta-lactamase-positive, ampicillin-cluvulanate-resistant Haemophilus influenzae with Asp350Asn, Ala437Ser substitutions in penicillin-binding protein 3 by broth microdilution method; method in brief: as §1
[6] = tested on: Haemophilus influenzae; assay: Antimicrobial activity against Beta-lactamase-negative, ampicillin-resistant Haemophilus influenzae with Ile449Val, Ala502Thr, Asn526Lys substitutions in penicillin-binding protein 3 by broth microdilution method; method in brief: as §1
[7] = tested on: Haemophilus influenzae; assay: Antimicrobial activity against Beta-lactamase-positive, ampicillin-cluvulanate-resistant Haemophilus influenzae with Ile449Val, Asn526Lys substitutions in penicillin-binding protein 3 by broth microdilution method; method in brief: as §1
[8] = tested on: Haemophilus influenzae; assay: Antimicrobial activity against Beta-lactamase-negative, ampicillin-resistant Haemophilus influenzae with Asp350Asn, Ser357Asp, Met377Ile, Ser385Thr, Leu389Phe, substitutions in penicillin-binding protein 3 by broth microdilution method; method in brief: as §1
[9] = tested on: Haemophilus influenzae; assay: Antimicrobial activity against Beta-lactamase-positive, ampicillin-cluvulanate-resistant Haemophilus influenzae with Asp350Asn, Met377Ile, Ser385Thr, Asn526Lys substitutions in penicillin-binding protein 3 by broth microdilution method; method in brief: as §1
[10] = tested on: Haemophilus influenzae; assay: Antimicrobial activity against Beta-lactamase-negative, ampicillin-resistant Haemophilus influenzae with Asp350Asn, Ser357Asp, Met377Ile, Ser385Thr, Arg517His substitutions in penicillin-binding protein 3 by broth microdilution method; method in brief: as §1
[11] = tested on: Haemophilus influenzae; assay: Antimicrobial activity against Beta-lactamase-positive, ampicillin-cluvulanate-resistant Haemophilus influenzae by broth microdilution method; method in brief: as §1
[12] = tested on: Haemophilus influenzae; assay: Antimicrobial activity against Beta-lactamase-negative, ampicillin-resistant Haemophilus influenzae with Ser311Pro, Ala502Thr, Asn526Lys substitutions in penicillin-binding protein 3 by broth microdilution method; method in brief: as §1
[13] = tested on: Haemophilus influenzae; assay: Antimicrobial activity against Haemophilus influenzae isolate by broth microdilution method; method in brief: as §1
[14] = tested on: Haemophilus influenzae; assay: Antimicrobial activity against Beta-lactamase-negative, ampicillin-resistant Haemophilus influenzae with Asp350Asn, Met377Ile, Asn526Lys substitutions in penicillin-binding protein 3 by broth microdilution method; method in brief: as §1
[15] = tested on: Haemophilus influenzae; assay: Antimicrobial activity against Beta-lactamase-negative, ampicillin-resistant Haemophilus influenzae with Ile449Val, Asn526Lys substitutions in penicillin-binding protein 3 by broth microdilution method; method in brief: as §1
[16] = tested on: Haemophilus influenzae; assay: Antimicrobial activity against Beta-lactamase-negative, ampicillin-resistant Haemophilus influenzae with Gly490Glu, Asn526Lys substitutions in penicillin-binding protein 3 by broth microdilution method; method in brief: as §1
[17] = tested on: Haemophilus influenzae; assay: Antimicrobial activity against Beta-lactamase-positive, ampicillin-cluvulanate-resistant Haemophilus influenzae with Ala368Thr, Ala502Thr, Asn526Lys substitutions in penicillin-binding protein 3 by broth microdilution method; method in brief: as §1
[18] = tested on: Haemophilus influenzae; assay: Antimicrobial activity against Beta-lactamase-negative, ampicillin-resistant Haemophilus influenzae with Asp350Asn, Met377Ile, Gly490Glu, Ala502Val, Asn526Lys substitutions in penicillin-binding protein 3 by broth microdilution method; method in brief: as §1
[19] = tested on: Haemophilus influenzae; assay: Antimicrobial activity against Beta-lactamase-positive, ampicillin-resistant Haemophilus influenzae by broth microdilution method; method in brief: as §1
[20] = tested on: Haemophilus influenzae; assay: Antimicrobial activity against Beta-lactamase-negative, ampicillin-resistant Haemophilus influenzae by broth microdilution method; method in brief: as §1
[21] = tested on: Haemophilus influenzae; assay: Antimicrobial activity against Beta-lactamase-positive, ampicillin-cluvulanate-resistant Haemophilus influenzae with Asp350Asn, Ala502Thr, Asn526Lys substitutions in penicillin-binding protein 3 by broth microdilution method; method in brief: as §1
[22] = tested on: Haemophilus influenzae; assay: Antimicrobial activity against Beta-lactamase-negative, ampicillin-resistant Haemophilus influenzae with Ala502Val, Asn526Lys substitutions in penicillin-binding protein 3 by broth microdilution method; method in brief: as §1
[23] = tested on: Haemophilus influenzae; assay: Antimicrobial activity against Beta-lactamase-positive, ampicillin-cluvulanate-resistant Haemophilus influenzae with Ala502Val, Asn526Lys substitutions in penicillin-binding protein 3 by broth microdilution method; method in brief: as §1
[24] = tested on: Haemophilus influenzae; assay: Antimicrobial activity against Beta-lactamase-positive, ampicillin-cluvulanate-resistant Haemophilus influenzae with Asp350Asn, Met377Ile, Asn526Lys substitutions in penicillin-binding protein 3 by broth microdilution method; method in brief: as §1
[25] = tested on: Haemophilus influenzae; assay: Antimicrobial activity against Beta-lactamase-negative, ampicillin-resistant Haemophilus influenzae with Asp350Asn, Met377Ile, Ala502Val, Asn526Lys substitutions in penicillin-binding protein 3 by broth microdilution method; method in brief: as §1
[26] = tested on: Haemophilus influenzae; assay: Antimicrobial activity against Beta-lactamase-negative, ampicillin-resistant Haemophilus influenzae with penicillin-binding protein 3 by broth microdilution method; method in brief: as §1
[27] = tested on: Haemophilus influenzae; assay: Antimicrobial activity against beta-lactamase-negative, ampicillin-sensitive Haemophilus influenzae by broth microdilution method; method in brief: as §1
[28] = tested on: Haemophilus influenzae; assay: Antimicrobial activity against Beta-lactamase-negative, ampicillin-resistant Haemophilus influenzae with Asp350Asn, Met377Ile, Gly490Glu, Asn526Lys substitutions in penicillin-binding protein 3 by broth microdilution method; method in brief: as §1
[29] = tested on: Haemophilus influenzae; assay: Antimicrobial activity against Beta-lactamase-positive, ampicillin-cluvulanate-resistant Haemophilus influenzae with Asp350Asn, Met377Ile, Ala502Val, Asn526Lys substitutions in penicillin-binding protein 3 by broth microdilution method; method in brief: as §1
[30] = tested on: Haemophilus influenzae; assay: Antimicrobial activity against Beta-lactamase-positive, ampicillin-cluvulanate-resistant Haemophilus influenzae with Asp350Asn, Met377Ile, Gly490Glu, Ala502Val, Asn526Lys substitutions in penicillin-binding protein 3 by broth microdilution method; method in brief: as §1
[31] = Haemophilus influenzae, read-out: MIC

`CC1(C)S[C@@H]2[C@H](NC(=O)[C@H](N)c3ccccc3)C(=O)N2[C@H]1C(=O)O` [AMPICILLIN] was tested, and the MIC [1] was 2.8 mg/L (≈ 8.01 µM), the MIC [2] was 208 mg/L (≈ 595 µM) and the MIC [3] was 192 mg/L (≈ 549 µM). For the same compound, the MIC [4] was 2.8 mg/L (≈ 8.01 µM), the MIC [5] was 512 mg/L (≈ 1470 µM) and the MIC [6] was 2.8 mg/L (≈ 8.01 µM). The MIC [7] was 512 mg/L (≈ 1470 µM), the MIC [8] was 5.3 mg/L (≈ 15.2 µM) and the MIC [9] was 288 mg/L (≈ 824 µM). For the same compound, the MIC [10] was 2 mg/L (≈ 5.72 µM), the MIC50 [11] was 256 mg/L (≈ 733 µM) and the MIC90 [11] was over 512 mg/L. For the same compound, the MIC [12] was 2.8 mg/L (≈ 8.01 µM), the MIC50 [13] was 16 mg/L (≈ 45.8 µM) and the MIC90 [13] was 256 mg/L (≈ 733 µM). The MIC [14] was 4 mg/L (≈ 11.4 µM), the MIC [15] was 2.7 mg/L (≈ 7.73 µM) and the MIC [15, 31] was 2.7 mg/L (≈ 7.73 µM). The MIC [16] was 4 mg/L (≈ 11.4 µM), the MIC [17] was 208 mg/L (≈ 595 µM) and the MIC [18] was 2.2 mg/L (≈ 6.3 µM). For the same compound, the MIC50 [19] was 128 mg/L (≈ 366 µM), the MIC90 [19] was 256 mg/L (≈ 733 µM) and the MIC50 [20] was 2 mg/L (≈ 5.72 µM). For the same compound, the MIC90 [20] was 8 mg/L (≈ 22.9 µM), the MIC [21] was 208 mg/L (≈ 595 µM) and the MIC [22] was 2.2 mg/L (≈ 6.3 µM). For the same compound, the MIC [23] was 230 mg/L (≈ 658 µM), the MIC [24] was 288 mg/L (≈ 824 µM) and the MIC [25] was 2.2 mg/L (≈ 6.3 µM). For the same compound, the MIC [26] was 2 mg/L (≈ 5.72 µM), the MIC50 [27] was 1 mg/L (≈ 2.86 µM) and the MIC90 [27] was 1 mg/L (≈ 2.86 µM). It also gave an MIC [28] of 4 mg/L (≈ 11.4 µM), an MIC [29] of 230 mg/L (≈ 658 µM) and an MIC [30] of 230 mg/L (≈ 658 µM).

Compound `N[C@@H](C(=O)N[C@@H]1C(=O)N2C(C(=O)O)=C(Cl)CS[C@H]12)c1ccccc1` [CEFACLOR ANHYDROUS] has an MIC50 [11] of 8 mg/L (≈ 21.8 µM), an MIC90 [11] of 64 mg/L (≈ 174 µM) and an MIC50 [13] of 8 mg/L (≈ 21.8 µM). It also gave an MIC90 [13] of 32 mg/L (≈ 87 µM), an MIC50 [19] of 8 mg/L (≈ 21.8 µM) and an MIC90 [19] of 32 mg/L (≈ 87 µM). It also gave an MIC50 [20] of 8 mg/L (≈ 21.8 µM), an MIC90 [20] of 32 mg/L (≈ 87 µM) and an MIC50 [27] of 8 mg/L (≈ 21.8 µM). For the same compound, the MIC90 [27] was 16 mg/L (≈ 43.5 µM).

Work on `CO/N=C(\C(=O)N[C@@H]1C(=O)N2C(C(=O)O)=C(COC(C)=O)CS[C@H]12)c1csc(N)n1` [CEFOTAXIME] yielded an MIC [1] of 0.194 mg/L (≈ 0.426 µM), an MIC [2] of 0.079 mg/L (≈ 0.173 µM) and an MIC [3] of 0.188 mg/L (≈ 0.413 µM). The MIC [4] was 0.194 mg/L (≈ 0.426 µM), the MIC [5] was 0.125 mg/L (≈ 0.274 µM) and the MIC [6] was 0.194 mg/L (≈ 0.426 µM). The MIC [7] was 0.094 mg/L (≈ 0.206 µM), the MIC [8] was 1.7 mg/L (≈ 3.73 µM) and the MIC [9] was 0.532 mg/L (≈ 1.17 µM). It also gave an MIC [10] of 0.25 mg/L (≈ 0.549 µM), an MIC50 [11] of 0.063 mg/L (≈ 0.138 µM) and an MIC90 [11] of 1 mg/L (≈ 2.2 µM). The MIC [12] was 0.194 mg/L (≈ 0.426 µM), the MIC50 [13] was 0.063 mg/L (≈ 0.138 µM) and the MIC90 [13] was 0.125 mg/L (≈ 0.274 µM). For the same compound, the MIC [14] was 0.063 mg/L (≈ 0.138 µM), the MIC [15, 31] was 0.708 mg/L (≈ 1.55 µM) and the MIC [16] was 0.063 mg/L (≈ 0.138 µM). The MIC [17] was 0.079 mg/L (≈ 0.173 µM), the MIC [18] was 0.069 mg/L (≈ 0.151 µM) and the MIC50 [19] was 0.063 mg/L (≈ 0.138 µM). For the same compound, the MIC90 [19] was 0.125 mg/L (≈ 0.274 µM), the MIC50 [20] was 0.063 mg/L (≈ 0.138 µM) and the MIC90 [20] was 1 mg/L (≈ 2.2 µM). It also gave an MIC [21] of 0.079 mg/L (≈ 0.173 µM), an MIC [22] of 0.069 mg/L (≈ 0.151 µM) and an MIC [23] of 0.188 mg/L (≈ 0.413 µM). It also gave an MIC [24] of 0.532 mg/L (≈ 1.17 µM), an MIC [25] of 0.069 mg/L (≈ 0.151 µM) and an MIC [26] of 0.063 mg/L (≈ 0.138 µM). The MIC50 [27] was 0.063 mg/L (≈ 0.138 µM), the MIC90 [27] was 0.25 mg/L (≈ 0.549 µM) and the MIC [28] was 0.063 mg/L (≈ 0.138 µM). It also gave an MIC [29] of 0.188 mg/L (≈ 0.413 µM) and an MIC [30] of 0.188 mg/L (≈ 0.413 µM).
